Like-named read-outs stand apart in the source and are kept apart here.
Assays:
Type in all cases: cell-based
HUVEC = assay: MTT cytotoxicity assay, HUVEC; conditions: read-out: IC50 HUVEC
Method in brief: (§1)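 MTT viability assay run in parallel on MCF-7, HeLa and non-cancerous HUVEC cells. Test concentrations: benzimidazole derivatives at 50–250 μM and benzothiazole derivatives at 5–100 μM. IC50 derived from the MTT read-out.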

HeLa = assay: MTT cytotoxicity assay, HeLa; conditions: read-out: IC50 HeLa
Method in brief: as §1

MCF-7 = assay: MTT cytotoxicity assay, MCF-7
Method in brief: as §1

[1] = read-out: IC50 MCF-7, MTT, MCF-7 cells

| Compound | IC50 (HUVEC; Homo sapiens, HUVEC) [µM] | IC50 (HeLa; Homo sapiens, HeLa) [µM] | IC50 (MCF-7; Homo sapiens, MCF7, read-out: IC50 MCF-7) [µM] | IC50 (HUVEC; MTT, non-cancerous HUVEC line) [µM] | IC50 (HeLa; MTT, HeLa cells) [µM] | IC50 (MCF-7; [1]) [µM] |
| --- | --- | --- | --- | --- | --- | --- |
| COc1cccc2c1C(=O)c1c(O)c3c(c(O)c1C2=O)C[C@@](O)(C(=O)CO)C[C@@H]3O[C@H]1C[C@H](N)[C@H](O)[C@H](C)O1 [Doxorubicin] | 93 ± 0.54 | 1.45 ± 0.15 | 17.44 ± 0.04 | – | – | – |
| Nc1c(C(=O)Nc2ccc(F)cc2)sc2nc(-c3cccs3)cc(C(F)(F)F)c12 [FDI-6] | – | – | – | 240.3 ± 1.14 | 18.9 ± 0.89 | 25.8 ± 2.41 |
| N#Cc1ccc(COC[C@H]2O[C@@H](n3c(NCc4ccc(Cl)c(Cl)c4)nc4c(N)ncnc43)[C@H](O)[C@@H]2O)cc1 [VER-155008] | – | – | – | 150 ± 2.23 | 55.26 ± 0.25 | 23.9 ± 1.09 |
